Activity calls are given as the source filed them.
Columns and labels:
Mus musculus [1] = test: Anticonvulsant activity in mouse assessed as protection against subcutaneous pentylenetetrazol-induced seizures at 30 mg/kg, ip measured after 4 hrs; format: functional, organism-based
In short: (§1)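 Mice dosed ip as 0.5% methylcellulose suspension; pentylenetetrazole 85 mg/kg in 0.9% NaCl injected subcutaneously into posterior midline, animals watched at least 30 min. Protection = no threshold seizure (single clonic spasm episode lasting ≥5 s); scored protected/tested.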

Mus musculus [2] = test: Anticonvulsant activity in mouse assessed as protection against maximal electric shock-induced seizures at 100 mg/kg, ip measured after 4 hrs; format: functional, organism-based
In short: (§2)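 Mice dosed ip with suspension in 0.5% methylcellulose; maximal electroshock applied at the listed time after dosing. Protection = abolition of hindlimb tonic extension component of seizure; reported as animals protected/animals tested.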

Mus musculus [3] = test: Anticonvulsant activity in mouse assessed as protection against subcutaneous pentylenetetrazol-induced seizures at 100 mg/kg, ip measured after 0.5 hrs; format: functional, organism-based; in short: as §1
Mus musculus [4] = test: Anticonvulsant activity in mouse assessed as protection against maximal electric shock-induced seizures at 30 mg/kg, ip measured after 4 hrs; format: functional, organism-based; in short: as §2
Mus musculus [5] = test: Anticonvulsant activity in mouse assessed as protection against maximal electric shock-induced seizures at 100 mg/kg, ip measured after 0.5 hrs; format: functional, organism-based; in short: as §2
Mus musculus [6] = test: Neurotoxicity in mouse at 300 mg/kg, ip after 0.5 hrs by rotarod test; format: toxicity, organism-based; conditions: in vivo
In short: (§3)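 Mice were dosed ip with compound suspended in 0.5% methylcellulose. Rotarod: a 1 in. knurled rod turning at 6 rpm. Neurotoxicity was scored as failure to stay on the rod for at least 1 min in each of three trials. Results are given as the number of animals affected out of the number tested.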

Mus musculus [7] = test: Neurotoxicity in mouse at 30 mg/kg, ip after 4 hrs by rotarod test; format: toxicity, organism-based; conditions: in vivo; in short: as §3
Mus musculus [8] = test: Anticonvulsant activity in mouse assessed as protection against subcutaneous pentylenetetrazol-induced seizures at 30 mg/kg, ip measured after 0.5 hrs; format: functional, organism-based; in short: as §1
Mus musculus [9] = test: Anticonvulsant activity in mouse assessed as protection against maximal electric shock-induced seizures at 30 mg/kg, ip measured after 0.5 hrs; format: functional, organism-based; in short: as §2
Mus musculus [10] = test: Neurotoxicity in mouse at 100 mg/kg, ip after 4 hrs by rotarod test; format: toxicity, organism-based; conditions: in vivo; in short: as §3
Mus musculus [11] = test: Neurotoxicity in mouse at 30 mg/kg, ip after 0.5 hrs by rotarod test; format: toxicity, organism-based; conditions: in vivo; in short: as §3
Mus musculus [12] = test: Anticonvulsant activity in mouse assessed as protection against subcutaneous pentylenetetrazol-induced seizures at 100 mg/kg, ip measured after 4 hrs; format: functional, organism-based; in short: as §1
Mus musculus [13] = test: Neurotoxicity in mouse at 100 mg/kg, ip after 0.5 hrs by rotarod test; format: toxicity, organism-based; conditions: in vivo; in short: as §3
Vibrio harveyi [14] = test: Mutagenicity in Vibrio harveyi BB7M assessed as number of colonies after 48 hrs (reference value: 13 to 14 no_unit); format: ADME, organism-based; conditions: in vivo
In short: (§4)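 Vibrio harveyi mutagenicity test: test compound was added to exponentially growing cultures (A600 = 0.1, 30 °C) and grown to OD600 0.3–0.4. Then 5 × 10^6 cells were plated on BOSS agar with neomycin (final 100 µg/mL) and incubated 48 h at 30 °C. Neomycin-resistant colonies were counted. Triplicate; controls were water, DMSO and NQNO 40 ng/mL.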

Vibrio harveyi [15] = test: Mutagenicity in Vibrio harveyi BB7XM assessed as number of colonies after 48 hrs (reference value: 14 no_unit); format: ADME, organism-based; conditions: in vivo; in short: as §4
Vibrio harveyi [16] = test: Mutagenicity in Vibrio harveyi BB7X assessed as number of colonies after 48 hrs (reference value: 15 to 16 no_unit); format: ADME, organism-based; conditions: in vivo; in short: as §4
Vibrio harveyi [17] = test: Mutagenicity in Vibrio harveyi BB7 assessed as number of colonies after 48 hrs (reference value: 13 to 14 no_unit); format: ADME, organism-based; conditions: in vivo; in short: as §4
Vibrio harveyi [18] = test: Antimutagenic activity against Vibrio harveyi BB7 assessed as inhibition of NQNO-induced mutagenicity after 48 hrs; format: functional
In short: (§5)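 V. harveyi cultures grown exponentially to A600 0.1 at 30 °C, exposed to test compound for 15 min, then to NQNO, and grown on to A600 0.3–0.4. 5 × 10⁶ cells plated on BOSS agar with neomycin (100, final). Neomycin-resistant colonies counted after 48 h at 30 °C. Result given as % inhibition of NQNO mutagenicity; three independent repeats.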

Vibrio harveyi [19] = test: Antimutagenic activity against Vibrio harveyi BB7M assessed as inhibition of NQNO-induced mutagenicity after 48 hrs; format: functional; in short: as §5
Vibrio harveyi [20] = test: Antimutagenic activity against Vibrio harveyi BB7XM assessed as inhibition of NQNO-induced mutagenicity after 48 hrs; format: functional; in short: as §5
Vibrio harveyi [21] = test: Antimutagenic activity against Vibrio harveyi BB7X assessed as inhibition of NQNO-induced mutagenicity after 48 hrs; format: functional; in short: as §5

| Compound | Activity (Mus musculus [1]) | Activity (Mus musculus [2]) | Activity (Mus musculus [3]) | Activity (Mus musculus [4]) | Activity (Mus musculus [5]) | Activity (Mus musculus [6]) | Activity (Mus musculus [7]) | Activity (Mus musculus [8]) | Activity (Mus musculus [9]) | Activity (Mus musculus [10]) | Activity (Mus musculus [11]) | Activity (Mus musculus [12]) | Activity (Mus musculus [13]) | Activity (Vibrio harveyi [14]) | Activity (Vibrio harveyi [15]) | Activity (Vibrio harveyi [16]) | Activity (Vibrio harveyi [17]) | also measured |
| --- | --- | --- | --- | --- | --- | --- | --- | --- | --- | --- | --- | --- | --- | --- | --- | --- | --- | --- |
| Cc1cccc(OCCNC(C)(C)CO)c1C | inactive | inactive | inactive | inactive | Active | Toxic | Non-toxic | inactive | inactive | Non-toxic | Non-toxic | inactive | – | – | – | – | – | – |
| CCC(CO)NCCCOc1cccc(C)c1C (stereo not drawn) | inactive | inactive | inactive | inactive | Active | Toxic | Non-toxic | inactive | inactive | Non-toxic | Non-toxic | inactive | Toxic | – | – | – | – | – |
| CCC(CO)NCCOc1cccc(C)c1C (stereo not drawn) | inactive | inactive | inactive | inactive | Active | – | Non-toxic | inactive | inactive | Non-toxic | Non-toxic | inactive | Toxic | – | – | – | – | – |
| Cc1cccc(OCCNC(C)CO)c1C (stereo not drawn) | inactive | inactive | inactive | inactive | Active | Toxic | Non-toxic | inactive | inactive | Non-toxic | Non-toxic | inactive | – | – | – | – | – | – |
| Cc1cccc(OCCOCCN[C@H]2CC[C@H](O)CC2)c1C | – | – | – | – | – | – | – | – | – | – | – | – | – | 25 | 20 | 27 | 22 | – |
| Cc1ccc(OCCN[C@H](C)CO)c(C)c1 | – | – | – | – | – | – | – | – | – | – | – | – | – | 26 | 23 | 17 | 22 | – |
| Cc1cccc(OCCCNC(C)CO)c1C (stereo not drawn) | inactive | inactive | inactive | inactive | Active | Toxic | Non-toxic | inactive | inactive | Non-toxic | Non-toxic | inactive | Toxic | – | – | – | – | – |
| Cc1cccc(C)c1OCCOCCN1CCC(O)CC1 | inactive | inactive | – | inactive | – | Toxic | Non-toxic | inactive | inactive | Non-toxic | Non-toxic | inactive | – | 18 | 26 | 16 | 22 | inhibition (INH) (Vibrio harveyi [18]): 84%; inhibition (INH) (Vibrio harveyi [19]): 34%; inhibition (INH) (Vibrio harveyi [20]): 26%; inhibition (INH) (Vibrio harveyi [21]): 12% |

— ChEMBL document CHEMBL3774372, “Design, physico-chemical properties and biological evaluation of some new N-[(phenoxy)alkyl]- and N-{2-[2-(phenoxy)ethoxy]ethyl}aminoalkanols as anticonvulsant agents” (Bioorg Med Chem, 2016)
